In brackets after ≈: the same amount, converted by molar mass. One block for each molecule: values may come before it. Activity calls are given as the source filed them. The rule behind the calls is not given here. Residues, ends and D or L forms follow the SMILES beside them.
Legend:
[1] = test system: Human alphaherpesvirus 1; experiment: Antiviral activity against HSV1 ATCC VR260 by colorimetry; type: functional, organism-based
Method in brief: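 HSV-1 strain ATCC VR 260; colorimetric method; compounds tested at 50 μg/mL; acyclovir as positive control.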

[2] = test system: Candida albicans; experiment: Antimicrobial activity against Candida albicans ATCC 90028 by tetrazolium/formazan assay; type: functional, organism-based
Method in brief: (§1)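 Candida albicans ATCC 90028 tested by tetrazolium/formazan assay; compounds at 50 μg/mL.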

[3] = species: Gallus gallus; experiment: Inhibition of blebbistatin-induced neurite outgrowth in chicken medulla neurons at 50 uM after 24 hrs; type: functional
[4] = Toxicity against E7 chicken spinal cord neurons assessed as effect on cell viability at 50 uM after 2 days; set-up: species or system Gallus gallus; conditions: 48 h
[5] = Toxicity against chicken medulla neurons assessed as effect on cell viability at 50 uM after 24 hrs; set-up: species or system Gallus gallus
[6] = test system: IPC-298; experiment: Antiproliferative activity against human IPC298 cells assessed as cell density at 50 uM after 2 days; type: functional
Method in brief: (§2)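 IPC-298 melanoma cells grown in DMEM/Ham's F12 with stabilized L-glutamine, 10% heat-inactivated FCS, penicillin/streptomycin. Plated at 100 000 cells per cm², cultured with or without compound (10 and 50 μM) for 2 days. Viable cells counted on phase-contrast digital pictures as cells per 0.36 mm². Debris and apoptotic nuclei judged by microscopy.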

[7] = test system: IPC-298; experiment: Cytotoxicity against human IPC298 cells assessed as cell debris level at 50 uM after 2 days; type: functional, cell-based; method in brief: as §2
[8] = test system: IPC-298; experiment: Cytotoxicity against human IPC298 cells assessed as apoptotic cell nuclei level at 50 uM after 2 days; type: functional, cell-based; method in brief: as §2
[9] = test system: Human alphaherpesvirus 1; experiment: Antiviral activity against HSV1 ATCC VR260 at 50 ug/mL by colorimetry; type: functional, organism-based
Method in brief: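 Against HSV-1 strain ATCC VR 260, colorimetric method; compounds at 50 μg/mL; acyclovir as positive control.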

[10] = test system: Plasmodium falciparum; experiment: Antimalarial activity against multidrug-resistant Plasmodium falciparum K1 at 10 ug/mL; type: functional, organism-based
Method in brief: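 P. falciparum K1 maintained in continuous culture; in vitro activity quantified by microculture radioisotope technique; compounds tested at 10 μg/mL.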

[11] = test system: Candida albicans; experiment: Antimicrobial activity against Candida albicans ATCC 90028 at 50 ug/mL by tetrazolium/formazan assay; type: functional, organism-based; method in brief: as §1
[12] = species: Gallus gallus; experiment: Inhibition of neurite outgrowth in E7 chicken spinal cord neurons at 50 uM after 2 days; type: functional
Method in brief: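 Spinal cord (anterior) from 7-day chicken embryos dissociated with trypsin/DNAseI at 37 °C for 20 min, washed in HEPES-buffered medium. 50 000 cells plated per 1 cm² on polylysine/fibronectin coating in HBM with 10% FCS at 37 °C, no CO₂. Cultured with or without compound (10 or 50 μM) for 2 days; neurites scored by phase-contrast microscopy.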

[13] = test system: Capan-2; experiment: Inhibition of cell migration of human Capan 2 cells at 50 uM after 20 h by scratch migration assay; conditions: Capan-2, 20 h
[14] = species: Homo sapiens; experiment: Effect on cell viability of human Capan II cells assessed as cell morphology changes at 50 uM after 20 h
[15] = test system: Mycobacterium tuberculosis; experiment: Antimycobacterial activity

Compound: Nc1nc2c(ncn2COCCO)c(=O)[nH]1 [ACYCLOVIR]
IC50 [1]: 0.5 µg/mL (≈ 2.22 µM)

IC50 [2]: 0.08 µg/mL (≈ 0.0866 µM)
Compound: C[C@@H]1[C@H](O)[C@@H](C)/C=C/C=C/C=C/C=C/C=C/C=C/C=C/[C@H](O[C@@H]2O[C@H](C)[C@@H](O)[C@H](N)[C@@H]2O)C[C@@H]2O[C@](O)(C[C@@H](O)C[C@@H](O)[C@H](O)CC[C@@H](O)C[C@@H](O)CC(=O)O[C@H]1C)C[C@H](O)[C@H]2C(=O)O [AMPHOTERICIN B]

Compound: CC(C)C[C@@H]1NC(=O)CNC(=O)[C@H](Cc2c[nH]c3ccccc23)NC(=O)[C@@H]2CCCN2C(=O)[C@H]([C@@H](C)O)NC(=O)[C@H](CC(C)C)NC(=O)[C@H](CC(C)C)NC1=O [INTEGERRIMIDE A] (cyclo(GLLLTPW))
Activity [3]: Active | Activity [4]: Non-toxic | Activity [5]: Non-toxic | Activity [6]: 40% | Activity [7]: inactive | Activity [8]: inactive | Activity [9]: inactive | Activity [10]: inactive | Activity [11]: inactive | Activity [12]: Active | inhibition at 50 µM [13]: 30% | Activity [14]: inactive

Compound: CC(C)C[C@@H]1NC(=O)[C@H](C)NC(=O)[C@H](Cc2c[nH]c3ccccc23)NC(=O)[C@@H]2CCCN2C(=O)[C@H](CO)NC(=O)[C@H](C(C)C)NC(=O)[C@H](CC(C)C)NC1=O [INTEGERRIMIDE B] (cyclo(ALLVSPW))
Activity [4]: Non-toxic | Activity [5]: Non-toxic | Activity [6]: 40% | Activity [7]: inactive | Activity [8]: inactive | Activity [9]: inactive | Activity [10]: inactive | Activity [11]: inactive | Activity [12]: Active | inhibition at 50 µM [13]: 20% | Activity [14]: inactive

Compound: NNC(=O)c1ccncc1 [ISONIAZID]
MIC [15]: 0.1 µg/mL (≈ 0.729 µM)

Compound: NC[C@H]1O[C@H](O[C@H]2[C@H](O)[C@@H](O[C@H]3O[C@H](CO)[C@@H](O)[C@H](N)[C@H]3O)[C@H](N)C[C@@H]2N)[C@H](O)[C@@H](O)[C@@H]1O [KANAMYCIN]
MIC [15]: 2.5 µg/mL (≈ 5.16 µM)

Compound: CO[C@H]1/C=C/O[C@@]2(C)Oc3c(C)c(O)c4c(O)c(c(/C=N/N5CCN(C)CC5)c(O)c4c3C2=O)NC(=O)/C(C)=C\C=C\[C@H](C)[C@H](O)[C@@H](C)[C@@H](O)[C@@H](C)[C@H](OC(C)=O)[C@@H]1C [RIFAMPIN]
MIC [15]: 0.0023 µg/mL (≈ 0.00279 µM)
